Data: ChEMBL document CHEMBL1955735, “Tea catechins and flavonoids from the leaves of Camellia sinensis inhibit yeast alcohol dehydrogenase” (Bioorg Med Chem, 2012)
The source made the active and inactive calls. The calls are words filed in the database; no cut-off is given here.

Tests used:
[1] = Inhibition of aldehyde dehydrogenase
[2] = Inhibition of Saccharomyces cerevisiae alcohol dehydrogenase measured every 5 mins for 2 hrs by spectrophotometry
In short: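 Yeast ADH in a microplate. DMSO sample stocks were serially diluted in 10 mM PBS pH 7.4 and combined with ethanol (25% in PBS) and β-NAD⁺ (1.87 mM in PBS), both as added solutions. The mix was equilibrated 5 min at 24 °C, then ADH (1180 unit/L solution) was added and incubated 2 h at 24 °C. NADH was read at A340 every 5 min. IC50 was the concentration halving NADH versus the PBS control at 2 h. Run in triplicate, with disulfiram as positive control.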

[3] = tested on: Radical scavenging activity; assay: Antioxidant activity assessed as DPPH radical scavenging activity after 30 mins by spectrophotometry; format: functional
In short: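 Microplate DPPH assay: 30 min incubation at room temperature, then absorbance read at 517 nm. IC50 is the concentration giving a 50% drop in absorbance relative to the DPPH control solution.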

[4] = Activation of aldehyde dehydrogenase

O=c1c(O[C@@H]2O[C@H](CO)[C@@H](O)[C@H](O)[C@H]2O)c(-c2cc(O)c(O)c(O)c2)oc2cc(O)cc(O)c12
inhibition [1]: inactive
IC50 [2]: 19.9 µM
IC50 [3]: 28 µM
Activity [4]: inactive

COc1cc(C(=O)O[C@@H]2Cc3c(O)cc(O)cc3O[C@@H]2c2ccc(O)c(O)c2)cc(O)c1O
inhibition [1]: inactive
IC50 [2]: 44.1 µM
IC50 [3]: 10.8 µM
Activity [4]: inactive

O=C(O[C@@H]1Cc2c(O)cc(O)cc2O[C@@H]1c1ccc(O)cc1)c1cc(O)c(O)c(O)c1
inhibition [1]: inactive
IC50 [2]: 44.3 µM
IC50 [3]: 2.8 µM
Activity [4]: inactive

O=C(/C=C\c1ccc(O)cc1)O[C@@H]1Cc2c(O)cc(O)cc2O[C@@H]1c1cc(O)c(O)c(O)c1
inhibition [1]: inactive
IC50 [2]: 22.1 µM
IC50 [3]: 26.4 µM
Activity [4]: inactive

C[C@@H]1O[C@@H](OC[C@H]2O[C@@H](Oc3c(-c4ccc(O)c(O)c4)oc4cc(O)cc(O)c4c3=O)[C@H](O)[C@@H](O)[C@@H]2O)[C@H](O)[C@H](O[C@@H]2O[C@H](CO)[C@@H](O)[C@H](O)[C@H]2O)[C@H]1O
inhibition [1]: inactive
IC50 [2]: 19.7 µM
IC50 [3]: 7.7 µM
Activity [4]: inactive

C[C@@H]1O[C@@H](OC[C@H]2O[C@@H](Oc3c(-c4ccc(O)c(O)c4)oc4cc(O)cc(O)c4c3=O)[C@H](O)[C@@H](O)[C@H]2O)[C@H](O)[C@H](O[C@@H]2O[C@H](CO)[C@@H](O)[C@H](O)[C@H]2O)[C@H]1O
inhibition [1]: inactive
IC50 [2]: 41 µM
IC50 [3]: 30.1 µM
Activity [4]: inactive

C[C@@H]1O[C@@H](OC[C@H]2O[C@@H](Oc3c(-c4ccc(O)cc4)oc4cc(O)cc(O)c4c3=O)[C@H](O)[C@@H](O)[C@H]2O)[C@H](O)[C@H](O[C@@H]2O[C@H](CO)[C@@H](O)[C@H](O)[C@H]2O)[C@H]1O
inhibition [1]: inactive
IC50 [2]: 17.6 µM
IC50 [3]: > 100 µM
Activity [4]: inactive

O=C(/C=C/c1ccc(O)cc1)O[C@@H]1Cc2c(O)cc(O)cc2O[C@@H]1c1cc(O)c(O)c(O)c1
inhibition [1]: inactive
IC50 [2]: 8 µM
IC50 [3]: 43.8 µM
Activity [4]: inactive

O=c1c(O[C@@H]2O[C@H](CO)[C@H](O)[C@H](O)[C@H]2O)c(-c2cc(O)c(O)c(O)c2)oc2cc(O)cc(O)c12
inhibition [1]: inactive
IC50 [2]: 18.2 µM
IC50 [3]: 3.5 µM
Activity [4]: inactive

Cc1c(C)c2c(c(C)c1O)CC[C@@](C)(CCC[C@H](C)CCC[C@H](C)CCCC(C)C)O2 [ALPHA-TOCOPHEROL]
IC50 [3]: 11.4 µM

Cn1c(=O)c2c(ncn2C)n(C)c1=O [CAFFEINE]
inhibition [1]: inactive
IC50 [2]: 197 µM
IC50 [3]: > 100 µM
Activity [4]: inactive

C[C@@H]1O[C@@H](OC[C@H]2O[C@@H](Oc3c(-c4ccc(O)c(O)c4)oc4cc(O)cc(O)c4c3=O)[C@H](OC(=O)/C=C/c3ccc(O)cc3)[C@@H](O[C@@H]3OC[C@H](O)[C@H](O)[C@H]3O)[C@@H]2O)[C@H](O)[C@H](O[C@@H]2O[C@H](CO)[C@@H](O)[C@H](O)[C@H]2O)[C@H]1O [CAMELLIQUERCETISIDE A]
inhibition [1]: inactive
IC50 [2]: 17.3 µM
IC50 [3]: 19.8 µM
Activity [4]: inactive

C[C@@H]1O[C@@H](OC[C@H]2O[C@@H](Oc3c(-c4ccc(O)c(O)c4)oc4cc(O)cc(O)c4c3=O)[C@H](OC(=O)/C=C/c3ccc(O)cc3)[C@@H](O)[C@@H]2O)[C@H](O)[C@H](O[C@@H]2O[C@H](CO)[C@@H](O)[C@H](O)[C@H]2O)[C@H]1O [CAMELLIQUERCETISIDE B]
inhibition [1]: inactive
IC50 [2]: 13.7 µM
IC50 [3]: 22 µM
Activity [4]: inactive

C[C@@H]1O[C@@H](OC[C@H]2O[C@@H](Oc3c(-c4ccc(O)c(O)c4)oc4cc(O)cc(O)c4c3=O)[C@H](OC(=O)/C=C/c3ccc(O)cc3)[C@@H](O[C@@H]3OC[C@H](O)[C@H](O)[C@H]3O)[C@@H]2O)[C@H](O)[C@H](O)[C@H]1O [CAMELLIQUERCETISIDE C]
inhibition [1]: inactive
IC50 [2]: 46.7 µM
IC50 [3]: 31.9 µM
Activity [4]: inactive

C[C@@H]1O[C@@H](OC[C@H]2O[C@@H](Oc3c(-c4ccc(O)c(O)c4)oc4cc(O)cc(O)c4c3=O)[C@H](OC(=O)/C=C/c3ccc(O)cc3)[C@@H](O)[C@@H]2O)[C@H](O)[C@H](O)[C@H]1O [CAMELLIQUERCETISIDE D]
inhibition [1]: inactive
IC50 [2]: 41.5 µM
IC50 [3]: 29.2 µM
Activity [4]: inactive

Oc1cc(O)c2c(c1)O[C@H](c1ccc(O)c(O)c1)[C@@H](O)C2 [CIANIDANOL]
inhibition [1]: inactive
IC50 [2]: 21.1 µM
IC50 [3]: 4.3 µM
Activity [4]: inactive

CCN(CC)C(=S)SSC(=S)N(CC)CC [DISULFIRAM]
IC50 [2]: 248 µM

O=C(O[C@@H]1Cc2c(O)cc(O)cc2O[C@@H]1c1ccc(O)c(O)c1)c1cc(O)c(O)c(O)c1 [EPICATECHIN GALLATE]
inhibition [1]: inactive
IC50 [2]: 65.5 µM
IC50 [3]: 1.5 µM
Activity [4]: inactive

Oc1cc(O)c2c(c1)O[C@H](c1cc(O)c(O)c(O)c1)[C@H](O)C2 [EPIGALLOCATECHIN]
inhibition [1]: inactive
IC50 [2]: 16.5 µM
IC50 [3]: 16.2 µM
Activity [4]: inactive

O=C(O[C@@H]1Cc2c(O)cc(O)cc2O[C@@H]1c1cc(O)c(O)c(O)c1)c1cc(O)c(O)c(O)c1 [EPIGALOCATECHIN GALLATE]
inhibition [1]: inactive
IC50 [2]: 42.8 µM
IC50 [3]: 8.3 µM
Activity [4]: inactive

C[C@@H]1O[C@@H](OC[C@H]2O[C@@H](Oc3c(-c4ccc(O)cc4)oc4cc(O)cc(O)c4c3=O)[C@H](O)[C@@H](O)[C@@H]2O)[C@H](O)[C@H](O)[C@H]1O [NICOTIFLOROSIDE]
inhibition [1]: inactive
IC50 [2]: 40.4 µM
IC50 [3]: > 100 µM
Activity [4]: inactive

O=c1c(O[C@@H]2O[C@H](CO)[C@H](O)[C@H](O)[C@H]2O)c(-c2ccc(O)cc2)oc2cc(O)cc(O)c12 [TRIFOLIN]
inhibition [1]: inactive
IC50 [2]: 70.3 µM
IC50 [3]: > 100 µM
Activity [4]: inactive
